Data published in PMC5773961 (British Journal of Pharmacology, 2017).
Values after ≈ are worked out from the molar mass of the structure shown. Where two headings read alike, the source gives them in different places.

Key:
[1] = system: benzodiazepine (BZD) receptor; conditions: ref Czernik et al., 1982; cited from earlier work
α6β3γ2 GABAA receptors = α6β3γ2 GABAA receptors (Rattus norvegicus, UniProt P30191+P63079); format: cell-based; conditions: for modulation of GABA EC3–5 currents in screening of compounds 5–9, in words: 10 μM compound, comparable to compound 3
Chain of α6β3γ2 GABAA receptors (P30191 20-453): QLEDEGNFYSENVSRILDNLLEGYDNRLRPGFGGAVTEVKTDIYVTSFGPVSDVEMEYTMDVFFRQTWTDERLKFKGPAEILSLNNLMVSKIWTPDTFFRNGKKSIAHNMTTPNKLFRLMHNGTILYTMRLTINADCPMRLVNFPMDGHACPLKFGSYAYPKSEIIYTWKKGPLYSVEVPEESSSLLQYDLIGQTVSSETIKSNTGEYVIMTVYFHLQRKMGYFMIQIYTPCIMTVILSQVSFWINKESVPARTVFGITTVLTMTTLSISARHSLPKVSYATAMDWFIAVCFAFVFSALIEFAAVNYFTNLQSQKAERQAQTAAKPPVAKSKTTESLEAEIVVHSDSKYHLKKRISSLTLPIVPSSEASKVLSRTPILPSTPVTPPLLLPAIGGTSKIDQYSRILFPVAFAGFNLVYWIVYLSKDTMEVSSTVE
Chain of α6β3γ2 GABAA receptors (P63079 26-473): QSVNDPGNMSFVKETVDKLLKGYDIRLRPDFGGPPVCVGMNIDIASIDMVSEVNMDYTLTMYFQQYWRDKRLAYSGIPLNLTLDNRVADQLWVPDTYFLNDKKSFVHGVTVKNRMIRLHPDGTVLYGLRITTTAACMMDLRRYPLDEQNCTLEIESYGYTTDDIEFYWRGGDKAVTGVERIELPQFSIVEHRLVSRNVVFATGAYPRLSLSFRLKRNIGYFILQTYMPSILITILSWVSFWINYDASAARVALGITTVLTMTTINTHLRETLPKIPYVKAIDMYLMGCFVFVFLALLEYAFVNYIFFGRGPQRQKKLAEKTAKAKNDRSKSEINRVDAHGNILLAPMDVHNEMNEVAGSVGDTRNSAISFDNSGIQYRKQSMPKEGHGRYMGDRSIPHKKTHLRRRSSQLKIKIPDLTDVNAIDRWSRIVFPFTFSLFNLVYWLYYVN
Chain of α6β3γ2 GABAA receptors (P18508 39-466 partner): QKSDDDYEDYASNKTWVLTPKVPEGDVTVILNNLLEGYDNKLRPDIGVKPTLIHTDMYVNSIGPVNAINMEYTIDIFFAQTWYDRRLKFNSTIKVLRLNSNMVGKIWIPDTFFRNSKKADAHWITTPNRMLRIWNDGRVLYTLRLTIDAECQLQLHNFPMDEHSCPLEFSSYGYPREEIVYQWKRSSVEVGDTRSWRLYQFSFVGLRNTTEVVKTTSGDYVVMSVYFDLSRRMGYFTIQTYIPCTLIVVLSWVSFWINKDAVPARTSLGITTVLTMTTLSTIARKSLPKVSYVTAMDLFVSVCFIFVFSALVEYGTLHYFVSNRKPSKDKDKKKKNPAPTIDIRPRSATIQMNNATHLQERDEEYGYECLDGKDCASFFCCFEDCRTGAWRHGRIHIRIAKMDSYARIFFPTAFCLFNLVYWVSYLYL
How it was run: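 Oocytes (X. laevis, stage 5–6, defolliculated) received 2.5 ng of rat α6:β3:γ2 mRNA at 3:1:5, or γ2‐β3‐α6 triple plus β3‐α6 double concatemer cRNA at 1:1. Incubated ≥36 h at 18°C. TEVC at −60 mV, room temperature. Per-oocyte GABA EC3–5 co-applied with test compound(s) at various concentrations, 0.1% DMSO final. Hill fit for EC50. ≥3 oocytes from two batches.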

α1β3γ2 GABAA receptors = α1β3γ2 GABAA receptors (Rattus norvegicus, UniProt P62813+P63079); format: cell-based; conditions: for % modulation of GABA EC3–5 currents: 10 μM compound, control (GABA) = EC3–5
Chain of α1β3γ2 GABAA receptors (P62813 28-455): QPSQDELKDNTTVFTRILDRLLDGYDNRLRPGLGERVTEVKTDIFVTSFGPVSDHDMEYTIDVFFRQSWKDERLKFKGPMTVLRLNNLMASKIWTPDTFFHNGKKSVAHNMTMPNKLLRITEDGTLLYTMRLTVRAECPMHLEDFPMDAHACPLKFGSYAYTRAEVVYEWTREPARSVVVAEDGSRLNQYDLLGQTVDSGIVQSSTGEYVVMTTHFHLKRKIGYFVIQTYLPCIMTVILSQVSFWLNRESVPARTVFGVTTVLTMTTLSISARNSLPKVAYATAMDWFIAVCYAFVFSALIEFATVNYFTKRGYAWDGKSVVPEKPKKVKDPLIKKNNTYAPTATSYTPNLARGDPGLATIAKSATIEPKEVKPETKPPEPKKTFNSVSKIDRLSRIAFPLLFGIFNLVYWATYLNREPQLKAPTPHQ
Chain of α1β3γ2 GABAA receptors (P63079 26-473): as the sequence (P63079 26-473) above
Chain of α1β3γ2 GABAA receptors (P18508 39-466 partner): as the sequence (P18508 39-466 partner) above
How it was run: (§1)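 Rat α and β3/γ2 subunit mRNA (2.5 ng total) injected into defolliculated stage 5–6 X. laevis oocytes. Ratio α:β3:γ2 was 1:1:5 for α1, α2, α3 and α5, and 3:1:5 for α4. Oocytes held ≥36 h at 18°C in NDE. TEVC was run at −60 mV at room temperature under 6 mL·min−1 NDE perfusion. Per-oocyte GABA EC3–5 co-applied with test compound in 0.1% DMSO final. ≥3 oocytes from two batches.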

[2] = system: αxβ3γ2 (x = 1–5) GABAA receptors; format: cell-based, rat
How it was run: as §1

α5β3γ2 GABAA receptors = α5β3γ2 GABAA receptors (Rattus norvegicus, UniProt P19969+P63079); format: cell-based
Chain of α5β3γ2 GABAA receptors (P19969 32-464 limits assumed): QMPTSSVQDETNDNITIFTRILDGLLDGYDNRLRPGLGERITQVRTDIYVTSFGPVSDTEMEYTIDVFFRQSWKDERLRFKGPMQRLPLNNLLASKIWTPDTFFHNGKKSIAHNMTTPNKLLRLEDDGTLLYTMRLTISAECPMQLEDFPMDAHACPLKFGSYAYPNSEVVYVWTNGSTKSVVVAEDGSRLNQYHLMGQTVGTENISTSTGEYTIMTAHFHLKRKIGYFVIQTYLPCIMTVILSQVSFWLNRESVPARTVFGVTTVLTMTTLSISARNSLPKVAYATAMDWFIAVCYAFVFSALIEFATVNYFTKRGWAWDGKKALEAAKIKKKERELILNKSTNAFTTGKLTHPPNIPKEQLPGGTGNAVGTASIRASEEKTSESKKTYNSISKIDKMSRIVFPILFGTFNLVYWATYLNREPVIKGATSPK
Chain of α5β3γ2 GABAA receptors (P63079 26-473): as the sequence (P63079 26-473) above
Chain of α5β3γ2 GABAA receptors (P18508 39-466 partner): as the sequence (P18508 39-466 partner) above
How it was run: as §1

[3] = Solubility limit in the assay buffer; format: physicochemical; conditions: aqueous buffer
[4] = system: αxβ3γ2 (x = 1–6) GABAA receptors; format: cell-based, rat
α1β3 receptors = α1β3 receptors (Rattus norvegicus, UniProt P62813+P63079); test: Two-electrode voltage clamp, α1β3 versus α1β3γ2 receptors; format: cell-based; conditions: independence from γ2 subunit
Chain of α1β3 receptors (P62813 28-455): as the sequence (P62813 28-455) above
Chain of α1β3 receptors (P63079 26-473): as the sequence (P63079 26-473) above
How it was run: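 Two-electrode voltage clamp of rat subunit mRNA-injected X. laevis oocytes, ≥36 h at 18°C in NDE (pH 7.5) before recording. Held at −60 mV at room temperature under continuous NDE flow. GABA titrated per oocyte to EC3–5 and co-applied with test compound, 0.1% DMSO final.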

[5] = system: αxβ3γ2 (x = 1–5) GABAA receptors; conditions: non‐α6, αxβ3γ2 receptors; 10 μM; ref Varagic et al., 2013a; cited from earlier work
α6+/γ2− BZ site = α6+/γ2− BZ site (Rattus norvegicus, UniProt P18508+P30191); test: Saturation binding of [3H]Ro15-4513 to rat cerebellar membranes; conditions: presence of diazepam, rat cerebellum, n=3
Chain of α6+/γ2− BZ site (P30191 20-453): as the sequence (P30191 20-453) above
Chain of α6+/γ2− BZ site (P18508 39-466): as the sequence (P18508 39-466 partner) above

[6] = α6β3γ2, 1 μM compound, control (GABA) = EC3–5

Structure (SMILES): O=C1C2C=Nc3ccccc3C2=NN1c1ccccc1 (stereo not shown) [CGS8216]
- concentrations displacing [3H]‐flunitrazepam and [3H]‐diazepam binding [1]: subnanomolar

Structure (SMILES): COc1cccc(-n2nc3c4cc(Cl)ccc4[nH]cc-3c2=O)c1 [Compound 3, 8‐chloro‐2‐(3‐methoxyphenyl)‐2H,3H,5H‐pyrazolo[4,3‐c]quinolin‐3‐one]
- EC50 (α6β3γ2 GABAA receptors): 3100 nM
- % modulation of GABA EC3–5 currents (α6β3γ2 GABAA receptors; α6β3γ2, 10 μM compound concentration, control GABA EC3–5 = 100%): around 300%
- type of modulation (α1β3γ2 GABAA receptors): null (silent) modulator
- effect on positive GABA current modulation by compound 2 (1 μM) (α1β3γ2 GABAA receptors; co-application of 10 and 30 μM): reduced the modulatory effect of compound 2
- modulatory activity [2]: completely abolished

Structure (SMILES): COc1ccccc1-n1nc2c3cc(Cl)ccc3[nH]cc-2c1=O [Compound 4, 8‐chloro‐2‐(2‐methoxyphenyl)‐2H,3H,5H‐pyrazolo[4,3‐c]quinolin‐3‐one]
- effect on modulation elicited by compound 3 (3 μM) (α6β3γ2 GABAA receptors; α6β3γ2, co-application up to 30 μM): unable to abolish the modulatory effect
- modulatory activity (α5β3γ2 GABAA receptors): weak negative modulatory activity
- solubility [3]: 30 µM (≈ 9.77 µg/mL)
- positive allosteric modulation (PAM) activity [4]: abolished any positive allosteric modulation (PAM) activity

Structure (SMILES): Cc1cccc(-n2nc3c4cc(Cl)ccc4[nH]cc-3c2=O)c1 [Compound 5, 8‐chloro‐2‐(3‐methylphenyl)‐2H,3H,5H‐pyrazolo‐[4,3‐c]quinolin‐3‐one]
- % modulation of GABA EC3–5 currents (α6β3γ2 GABAA receptors; [6]): more than 150%
- modulation of GABA EC3–5 currents in screening of compounds 5–9, in words (α6β3γ2 GABAA receptors; α6β3γ2): strongest modulation
- % modulation of GABA EC3–5 currents (α1β3γ2 GABAA receptors): 210.7 ± 17%
- modulatory effects in α1β3γ2 and α1β3 (α1β3 receptors): overlapping

Structure (SMILES): Nc1cccc(-n2nc3c4cc(Cl)ccc4[nH]cc-3c2=O)c1 [Compound 8, 2‐(3‐aminophenyl)‐8‐chloro‐2H,3H,5H‐pyrazolo[4,3‐c]quinolin‐3‐one]
- modulation of GABA EC3–5 currents in screening of compounds 5–9, in words (α6β3γ2 GABAA receptors; α6β3γ2): strongest modulation

Structure (SMILES): O=C(O)c1cccc(-n2nc3c4cc(Cl)ccc4[nH]cc-3c2=O)c1 [Compound 9, 3‐(8‐chloro‐3‐oxo‐2H,3H,5H‐pyrazolo[4,3‐c]quinolin‐2‐yl)benzoic acid]
- % modulation of GABA EC3–5 currents (α6β3γ2 GABAA receptors; [6]): more than 150%
- modulation of GABA EC3–5 currents in screening of compounds 5–9, in words (α6β3γ2 GABAA receptors; α6β3γ2): strongest modulation
- type of modulation (α1β3γ2 GABAA receptors): negative allosteric modulation
- % modulation of GABA EC3–5 currents (α1β3γ2 GABAA receptors): 17.9 ± 7.4%
- modulatory effects in α1β3γ2 and α1β3 (α1β3 receptors): overlapping

Structure (SMILES): COc1ccc(-n2nc3c4ccc(OC)cc4[nH]cc-3c2=O)cc1 [PZ‐II‐029]
- residual modulatory activity, % of control GABA currents [5]: roughly 200%

Structure (SMILES): CCOC(=O)c1ncn2c1CN(C)C(=O)c1cc(N=[N+]=[N-])ccc1-2 [[3H]Ro15-4513]
- Kd (α6+/γ2− BZ site): 1.4 ± 0.1 nM
